Results as given in ChEMBL document CHEMBL5236609, “Optimization of 1,2,4-Triazole-3-thiones toward Broad-Spectrum Metallo-β-lactamase Inhibitors Showing Potent Synergistic Activity on VIM- and NDM-1-Producing Clinical Isolates” (J Med Chem, 2022).

system: not listed separately; experiment: Inhibition of bacterial VIM-2 (unknown origin) expressed in Escherichia coli EXPRESS BL21(DE3) assessed as inhibition constant by measuring rate of substrate hydrolysis by UV-visible spectrophotometry; design: species or system Bacteria; conditions: not given
Outline: (§1)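 Reporter-substrate assay with purified MBL (1–70 nM final) in 50 mM HEPES pH 7.5 at 30 °C. […] Inhibitor 0.5–1000 μM final. Ki derived from the v0/vi vs [I] slope assuming competitive inhibition, or from a Dixon plot. Ki given when inhibition >70%, otherwise % inhibition at 100 μM. Triplicate.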

| Structure (SMILES) | Ki [nM] |
| --- | --- |
| Cc1[nH]cnc1CN(Cc1c[nH]cn1)[C@@H](CCCn1c(-c2ccccc2)n[nH]c1=S)C(=O)O | 350 |
| O=C(O)[C@H](CCCn1c(-c2ccc3ccccc3c2)n[nH]c1=S)N(Cc1c[nH]cn1)Cc1c[nH]cn1 | 110 |
| O=C(O)[C@H](CCCn1c(-c2ccccc2)n[nH]c1=S)N(Cc1c[nH]cn1)Cc1c[nH]cn1 | 410 |
| O=C(O)[C@H](CCn1c(-c2ccccc2)n[nH]c1=S)N(Cc1c[nH]cn1)Cc1c[nH]cn1 | 210 |
| O=C(O)[C@H](CCCn1c(-c2ccccc2)n[nH]c1=S)N(Cc1ccccn1)Cc1ccccn1 | 960 |

system: not listed separately; experiment: Inhibition of bacterial VIM-4 (unknown origin) expressed in Escherichia coli EXPRESS BL21(DE3) assessed as inhibition constant by measuring rate of substrate hydrolysis by UV-visible spectrophotometry; design: species or system Bacteria; conditions: not given; outline: as §1

| Structure (SMILES) | Ki [nM] |
| --- | --- |
| Cc1[nH]cnc1CN(Cc1c[nH]cn1)[C@@H](CCCn1c(-c2ccccc2)n[nH]c1=S)C(=O)O | 420 |
| O=C(O)[C@H](CCCn1c(-c2ccc3ccccc3c2)n[nH]c1=S)N(Cc1c[nH]cn1)Cc1c[nH]cn1 | 340 |
| O=C(O)[C@H](CCCn1c(-c2ccccc2)n[nH]c1=S)N(Cc1c[nH]cn1)Cc1c[nH]cn1 | 200 |
| O=C(O)[C@H](CCn1c(-c2ccccc2)n[nH]c1=S)N(Cc1c[nH]cn1)Cc1c[nH]cn1 | 230 |
| O=C(O)[C@H](CCCn1c(-c2ccccc2)n[nH]c1=S)N(Cc1ccccn1)Cc1ccccn1 | 760 |

system: Klebsiella pneumoniae; experiment: Antimicrobial activity against blaVIM-4-producing multidrug-resistant Klebsiella pneumoniae VA-416/02 clinical isolate assessed as meropenem MIC at 32 ug/ml by broth microdilution method (reference value: […] ug/ml); type: functional; conditions: dose 32 µg/ml
Outline: (§2)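 Inoculum was 5×10^4 CFU/well. Each inhibitor was present at a fixed 32 μg/mL, and MICs were also taken without inhibitor.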

| Structure (SMILES) | MIC [µg/mL] |
| --- | --- |
| Cc1[nH]cnc1CN(Cc1c[nH]cn1)[C@@H](CCCn1c(-c2ccccc2)n[nH]c1=S)C(=O)O | 0.03 |
| O=C(O)[C@H](CCCn1c(-c2ccc3ccccc3c2)n[nH]c1=S)N(Cc1c[nH]cn1)Cc1c[nH]cn1 | 0.03 |
| O=C(O)[C@H](CCCn1c(-c2ccccc2)n[nH]c1=S)N(Cc1c[nH]cn1)Cc1c[nH]cn1 | 0.03 |
| O=C(O)[C@H](CCn1c(-c2ccccc2)n[nH]c1=S)N(Cc1c[nH]cn1)Cc1c[nH]cn1 | 0.03 |
| O=C(O)[C@H](CCCn1c(-c2ccccc2)n[nH]c1=S)N(Cc1ccccn1)Cc1ccccn1 | 0.03 |

system: Pseudomonas aeruginosa; experiment: Antimicrobial activity against blaVIM-2-producing multidrug-resistant Pseudomonas aeruginosa VA-182/00 clinical isolate assessed as meropenem MIC at 32 ug/ml by broth microdilution method (reference value: 128 ug/ml); type: functional; conditions: dose 32 µg/ml; outline: as §2

| Structure (SMILES) | MIC [µg/mL] |
| --- | --- |
| Cc1[nH]cnc1CN(Cc1c[nH]cn1)[C@@H](CCCn1c(-c2ccccc2)n[nH]c1=S)C(=O)O | 8 |
| O=C(O)[C@H](CCCn1c(-c2ccc3ccccc3c2)n[nH]c1=S)N(Cc1c[nH]cn1)Cc1c[nH]cn1 | 8 |
| O=C(O)[C@H](CCCn1c(-c2ccccc2)n[nH]c1=S)N(Cc1c[nH]cn1)Cc1c[nH]cn1 | 8 |
| O=C(O)[C@H](CCn1c(-c2ccccc2)n[nH]c1=S)N(Cc1c[nH]cn1)Cc1c[nH]cn1 | 8 |
| O=C(O)[C@H](CCCn1c(-c2ccccc2)n[nH]c1=S)N(Cc1ccccn1)Cc1ccccn1 | 16 |

system: not listed separately; experiment: Metabolic stability in CD-1 mouse microsomes assessed as intrinsic clearance at 37 degC by LC-MS/MS analysis; type: ADME, Microsome; conditions: CD-1, mouse
Outline: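 Mouse liver microsomes, mixed gender, at 37 °C for 40 min; propranolol control. Reports t1/2, intrinsic clearance and % intact compound remaining at 40 min.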

| Structure (SMILES) | microsomal CLint [µL/min/mg] |
| --- | --- |
| Cc1[nH]cnc1CN(Cc1c[nH]cn1)[C@@H](CCCn1c(-c2ccccc2)n[nH]c1=S)C(=O)O | 5.5 |
| O=C(O)[C@H](CCn1c(-c2ccccc2)n[nH]c1=S)N(Cc1c[nH]cn1)Cc1c[nH]cn1 | 10.6 |
| O=C(O)[C@H](CCCn1c(-c2ccccc2)n[nH]c1=S)N(Cc1ccccn1)Cc1ccccn1 | 16.5 |

same assay, conditions: mouse

| Structure (SMILES) | Stability |
| --- | --- |
| O=C(O)[C@H](CCCn1c(-c2ccc3ccccc3c2)n[nH]c1=S)N(Cc1c[nH]cn1)Cc1c[nH]cn1 | Stable |
| O=C(O)[C@H](CCCn1c(-c2ccccc2)n[nH]c1=S)N(Cc1c[nH]cn1)Cc1c[nH]cn1 | Stable |

system: not listed separately; experiment: Plasma protein binding in CD-1 mouse plasma measured after 4 hrs by LC-MS/MS analysis; type: ADME, cell-free; conditions: read-out: PPB (converted)
Outline: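 Binding to mouse plasma proteins (mixed gender) measured; diclofenac as control.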

| Structure (SMILES) | fraction unbound at 4 h |
| --- | --- |
| Cc1[nH]cnc1CN(Cc1c[nH]cn1)[C@@H](CCCn1c(-c2ccccc2)n[nH]c1=S)C(=O)O | 0.377 |
| O=C(O)[C@H](CCCn1c(-c2ccc3ccccc3c2)n[nH]c1=S)N(Cc1c[nH]cn1)Cc1c[nH]cn1 | 0.048 |
| O=C(O)[C@H](CCCn1c(-c2ccccc2)n[nH]c1=S)N(Cc1c[nH]cn1)Cc1c[nH]cn1 | 0.324 |
| O=C(O)[C@H](CCn1c(-c2ccccc2)n[nH]c1=S)N(Cc1c[nH]cn1)Cc1c[nH]cn1 | 0.45 |
| O=C(O)[C@H](CCCn1c(-c2ccccc2)n[nH]c1=S)N(Cc1ccccn1)Cc1ccccn1 | 0.313 |

molecular target: T1, Insulin-degrading enzyme (Homo sapiens, UniProt P14735); experiment: Inhibition of recombinant human IDE using ATTO 655-Cys-Lys-Leu-Val-Phe-Phe-Ala-Glu-Asp-Trp as substrate measured after 45 mins by fluorescence assay; conditions: not given
T1 sequence (P14735 whole entry): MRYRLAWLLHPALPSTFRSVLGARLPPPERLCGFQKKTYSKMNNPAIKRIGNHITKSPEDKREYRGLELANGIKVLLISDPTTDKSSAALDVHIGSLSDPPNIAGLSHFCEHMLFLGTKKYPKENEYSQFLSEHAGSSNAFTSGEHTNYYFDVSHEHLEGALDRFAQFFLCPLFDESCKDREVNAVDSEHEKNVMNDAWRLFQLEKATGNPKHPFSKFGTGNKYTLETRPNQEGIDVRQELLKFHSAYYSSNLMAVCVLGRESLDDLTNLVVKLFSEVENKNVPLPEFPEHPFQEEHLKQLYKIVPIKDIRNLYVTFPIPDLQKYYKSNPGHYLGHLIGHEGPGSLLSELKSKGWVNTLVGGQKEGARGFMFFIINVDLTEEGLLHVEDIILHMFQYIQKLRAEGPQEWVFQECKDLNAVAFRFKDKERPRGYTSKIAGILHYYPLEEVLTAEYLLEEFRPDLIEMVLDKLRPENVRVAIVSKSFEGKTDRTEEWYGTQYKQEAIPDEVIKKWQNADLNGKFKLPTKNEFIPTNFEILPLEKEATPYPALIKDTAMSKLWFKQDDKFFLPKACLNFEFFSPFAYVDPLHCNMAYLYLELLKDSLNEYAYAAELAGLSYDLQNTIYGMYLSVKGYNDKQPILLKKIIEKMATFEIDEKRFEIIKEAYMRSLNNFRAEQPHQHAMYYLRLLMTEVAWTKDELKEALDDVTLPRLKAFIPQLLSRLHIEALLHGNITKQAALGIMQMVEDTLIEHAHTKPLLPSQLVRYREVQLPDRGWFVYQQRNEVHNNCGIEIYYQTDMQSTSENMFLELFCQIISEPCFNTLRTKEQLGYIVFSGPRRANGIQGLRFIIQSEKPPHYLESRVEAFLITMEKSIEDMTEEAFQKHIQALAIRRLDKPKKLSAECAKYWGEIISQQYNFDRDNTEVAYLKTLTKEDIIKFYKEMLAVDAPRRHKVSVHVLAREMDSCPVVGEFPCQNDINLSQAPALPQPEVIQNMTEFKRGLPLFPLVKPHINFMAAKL

| Structure (SMILES) | IC50 [nM] |
| --- | --- |
| Cc1[nH]cnc1CN(Cc1c[nH]cn1)[C@@H](CCCn1c(-c2ccccc2)n[nH]c1=S)C(=O)O | 35000 |
| O=C(O)[C@H](CCCn1c(-c2ccc3ccccc3c2)n[nH]c1=S)N(Cc1c[nH]cn1)Cc1c[nH]cn1 | 9100 |
| O=C(O)[C@H](CCCn1c(-c2ccccc2)n[nH]c1=S)N(Cc1c[nH]cn1)Cc1c[nH]cn1 | 20000 |
| O=C(O)[C@H](CCn1c(-c2ccccc2)n[nH]c1=S)N(Cc1c[nH]cn1)Cc1c[nH]cn1 | 17000 |
| O=C(O)[C@H](CCCn1c(-c2ccccc2)n[nH]c1=S)N(Cc1ccccn1)Cc1ccccn1 | 41000 |

molecular target: T2, Endoplasmic reticulum aminopeptidase 1 (Mus musculus) (UniProt Q9EQH2); experiment: Inhibition of recombinant mouse ERAAP using fluorogenic substrate H-Leu-AMC at 100 uM relative to control; conditions: not given
T2 sequence (whole entry): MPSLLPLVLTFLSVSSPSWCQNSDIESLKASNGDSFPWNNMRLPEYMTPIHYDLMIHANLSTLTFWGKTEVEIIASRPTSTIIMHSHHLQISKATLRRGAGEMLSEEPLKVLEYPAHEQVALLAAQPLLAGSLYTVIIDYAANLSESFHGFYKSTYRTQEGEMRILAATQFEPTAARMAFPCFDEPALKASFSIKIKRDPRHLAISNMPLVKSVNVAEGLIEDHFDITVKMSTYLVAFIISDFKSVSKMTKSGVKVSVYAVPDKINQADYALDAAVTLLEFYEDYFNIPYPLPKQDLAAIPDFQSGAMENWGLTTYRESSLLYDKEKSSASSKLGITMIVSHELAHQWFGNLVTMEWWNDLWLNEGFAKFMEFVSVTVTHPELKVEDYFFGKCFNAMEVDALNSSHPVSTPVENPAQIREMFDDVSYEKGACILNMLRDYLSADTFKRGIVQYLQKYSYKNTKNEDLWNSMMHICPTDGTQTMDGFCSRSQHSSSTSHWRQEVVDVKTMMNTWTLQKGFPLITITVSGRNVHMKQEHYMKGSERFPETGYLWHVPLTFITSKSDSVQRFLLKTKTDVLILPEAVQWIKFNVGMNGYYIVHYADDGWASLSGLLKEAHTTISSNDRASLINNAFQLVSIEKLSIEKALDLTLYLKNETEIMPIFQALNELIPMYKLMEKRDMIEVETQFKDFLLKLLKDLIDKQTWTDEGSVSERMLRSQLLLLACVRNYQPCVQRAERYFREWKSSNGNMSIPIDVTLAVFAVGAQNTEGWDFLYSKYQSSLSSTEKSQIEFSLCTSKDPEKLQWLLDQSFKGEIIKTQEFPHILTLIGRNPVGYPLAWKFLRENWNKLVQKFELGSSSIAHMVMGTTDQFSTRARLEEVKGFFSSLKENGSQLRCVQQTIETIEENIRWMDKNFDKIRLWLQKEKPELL
Outline: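 Mouse ERAAP, H-Leu-AMC substrate; undisclosed in-house control inhibitor. Percent inhibition at 100 μM, one experiment in duplicate.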

| Structure (SMILES) | inhibition [%] |
| --- | --- |
| Cc1[nH]cnc1CN(Cc1c[nH]cn1)[C@@H](CCCn1c(-c2ccccc2)n[nH]c1=S)C(=O)O | 42 |
| O=C(O)[C@H](CCCn1c(-c2ccc3ccccc3c2)n[nH]c1=S)N(Cc1c[nH]cn1)Cc1c[nH]cn1 | 63 |
| O=C(O)[C@H](CCCn1c(-c2ccccc2)n[nH]c1=S)N(Cc1c[nH]cn1)Cc1c[nH]cn1 | 51 |
| O=C(O)[C@H](CCn1c(-c2ccccc2)n[nH]c1=S)N(Cc1c[nH]cn1)Cc1c[nH]cn1 | 51 |
| O=C(O)[C@H](CCCn1c(-c2ccccc2)n[nH]c1=S)N(Cc1ccccn1)Cc1ccccn1 | 13 |

system: Escherichia coli; experiment: Antimicrobial activity against blaNDM-1-producing multidrug-resistant Escherichia coli SI-004 clinical isolate assessed as meropenem MIC at 32 ug/ml by broth microdilution method (reference value: 64 ug/ml); conditions: not given

| Structure (SMILES) | MIC [µg/mL] |
| --- | --- |
| Cc1[nH]cnc1CN(Cc1c[nH]cn1)[C@@H](CCCn1c(-c2ccccc2)n[nH]c1=S)C(=O)O | 0.06 |
| O=C(O)[C@H](CCCn1c(-c2ccc3ccccc3c2)n[nH]c1=S)N(Cc1c[nH]cn1)Cc1c[nH]cn1 | 0.06 |
| O=C(O)[C@H](CCCn1c(-c2ccccc2)n[nH]c1=S)N(Cc1c[nH]cn1)Cc1c[nH]cn1 | 0.06 |
| O=C(O)[C@H](CCn1c(-c2ccccc2)n[nH]c1=S)N(Cc1c[nH]cn1)Cc1c[nH]cn1 | 0.06 |
| O=C(O)[C@H](CCCn1c(-c2ccccc2)n[nH]c1=S)N(Cc1ccccn1)Cc1ccccn1 | 0.06 |
